The nature of data set [1]: Cmax in Wistar-Hannover rat plasma at 4 mg/kg, po and measured up to 24 hrs by LC/MS-MS analysis. More on the design: route oral, dose 4 mg/kg, time <=24. In kind it is ADME, organism-based.
Data set [2] in a line: Half life in Wistar-Hannover rat plasma at 4 mg/kg, po and measured up to 24 hrs by LC/MS-MS analysis. Type of data set: ADME, organism-based.
Data set [3] is described as follows: AUC (0 to 24 hrs) in cynomolgus monkey plasma at 1 mg/kg, iv and measured up to 72 hrs by LC/MS-MS analysis. More on the design: route intravenous, dose 1 mg/kg, time <=72. Type of data set: ADME, organism-based, Macaca fascicularis. Put shortly:
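Cynomolgus monkeys received an IV solution of the tris salt in 2% N-methylpyrrolidone and 98% sulfobutylether-β-cyclodextrin (12.5%) in 50 mM TRIS buffer, pH 8.0. AUC0–24 came from plasma concentration–time data by the linear trapezoidal rule, averaged for n = 2.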

The next data set addresses Cytochrome P450 2B6 (Homo sapiens, UniProt P20813). Kind of data set: inhibition of CYP2B6 in human liver microsomes. Type of data set: ADME.
The target in a further data set is Cytochrome P450 2C9 (Homo sapiens, UniProt P11712). Kind of data set: inhibition of CYP2C9 in human liver microsomes. In kind it is ADME.
Chain of Cytochrome P450 2C9 (P11712 whole entry): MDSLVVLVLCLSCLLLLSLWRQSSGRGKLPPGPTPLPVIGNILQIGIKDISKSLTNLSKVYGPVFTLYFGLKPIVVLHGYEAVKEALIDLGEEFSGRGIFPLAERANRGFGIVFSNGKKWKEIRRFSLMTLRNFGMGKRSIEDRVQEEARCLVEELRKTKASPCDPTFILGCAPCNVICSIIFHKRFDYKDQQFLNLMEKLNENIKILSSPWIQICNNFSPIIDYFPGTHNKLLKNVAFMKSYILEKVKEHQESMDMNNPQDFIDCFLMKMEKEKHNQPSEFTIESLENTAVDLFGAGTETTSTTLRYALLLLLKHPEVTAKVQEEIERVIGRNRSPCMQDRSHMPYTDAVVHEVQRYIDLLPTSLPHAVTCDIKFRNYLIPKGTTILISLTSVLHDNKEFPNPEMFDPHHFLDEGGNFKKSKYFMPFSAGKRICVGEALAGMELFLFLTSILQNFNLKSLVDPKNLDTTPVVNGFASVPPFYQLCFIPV
Data set [4] in a line: Fraction unbound in human plasma by equilibrium dialysis method. Type of data set: ADME, cell-free.
The nature of data set [5]: Thermodynamic solubility of the compound at pH 6.5 after 24 hrs. In kind it is physicochemical. The note with it: buffer, read-out: Therm_solubility.
Data set [6] deals with Organic anion transporter 3 (Homo sapiens, UniProt Q8TCC7). Kind of data set: Inhibition of human SLC22A8 expressed in HEK293 cells in presence of para-aminohippuric acid/metformin. In kind it is cell-based.
Chain of Organic anion transporter 3 (Q8TCC7 whole entry): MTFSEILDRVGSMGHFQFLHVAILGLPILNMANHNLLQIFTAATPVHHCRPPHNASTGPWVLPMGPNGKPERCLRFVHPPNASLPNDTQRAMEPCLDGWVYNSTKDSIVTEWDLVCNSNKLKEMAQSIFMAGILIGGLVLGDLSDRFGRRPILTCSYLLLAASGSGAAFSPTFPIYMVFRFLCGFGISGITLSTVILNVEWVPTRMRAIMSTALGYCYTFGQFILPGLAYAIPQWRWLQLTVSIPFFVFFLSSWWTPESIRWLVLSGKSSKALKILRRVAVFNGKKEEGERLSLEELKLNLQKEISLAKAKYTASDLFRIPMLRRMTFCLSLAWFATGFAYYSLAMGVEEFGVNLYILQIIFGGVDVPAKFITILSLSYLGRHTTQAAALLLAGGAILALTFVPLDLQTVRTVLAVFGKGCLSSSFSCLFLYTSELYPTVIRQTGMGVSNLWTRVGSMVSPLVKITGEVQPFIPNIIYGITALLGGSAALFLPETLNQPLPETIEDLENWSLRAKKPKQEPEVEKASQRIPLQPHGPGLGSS
Data set [7] concerns the target P-glycoprotein 1 (Homo sapiens). Kind of data set: Inhibition of human ABCB1 expressed in MDCK2-LE cells in presence of […].
The target in another data set is NTCP (Homo sapiens, UniProt Q14973). Kind of data set: Substrate activity at human NTCP stably expressed in HEK293 cells assessed as ratio of total to passive cellular uptake at 1 uM incubated for 0.5 to 4 mins by LC/MS-MS analysis. In kind it is cell-based. Conditions: HEK293 cells stably expressing human NTCP, time 0.5-4 min; call rule not given here. An outline of the steps: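 HEK293 cells stably transfected with the transporter, plus wild-type cells, grown to confluence in DMEM with 10% heat-inactivated FBS and 5 µg/mL blasticidin. Washed with HBSS/20 mM HEPES, pH 7.4, then incubated with compound at 37 °C for 0.5–4.0 min. Cells washed ice-cold, lysed in MeOH for LC-MS/MS, uptake normalized to BCA protein. Ratio = transfected/wild-type uptake, averaged over time points.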
Chain of NTCP (Q14973 whole entry): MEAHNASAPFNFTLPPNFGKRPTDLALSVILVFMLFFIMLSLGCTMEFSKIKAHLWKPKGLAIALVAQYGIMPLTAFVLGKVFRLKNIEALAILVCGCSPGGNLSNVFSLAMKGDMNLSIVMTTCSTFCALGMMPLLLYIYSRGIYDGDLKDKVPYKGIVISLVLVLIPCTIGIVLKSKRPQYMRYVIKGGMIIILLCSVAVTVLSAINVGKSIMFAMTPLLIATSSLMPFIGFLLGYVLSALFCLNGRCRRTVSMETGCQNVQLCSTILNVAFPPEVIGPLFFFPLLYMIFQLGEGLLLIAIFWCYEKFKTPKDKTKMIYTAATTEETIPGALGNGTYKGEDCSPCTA

Data set [8] in a line: Inhibition of DNL in cynomolgus monkey assessed as fructose-induced DNL level at 10 mg/kg, po after 9 hrs relative to control. In kind it is functional. Conditions: Macaca fascicularis. Put shortly:
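Male cynomolgus macaques were fasted overnight and enriched with plasma D2O, then given a single 10 mg/kg PO dose. Fructose was given orally every 30 min from t = 0, with a banana at hours 2 and 3. Deuterium incorporation into plasma TG palmitate was followed over 9 h, n = 12, mean ± SEM, versus vehicle.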

Data set [9] addresses Broad substrate specificity ATP-binding cassette transporter ABCG2 (Homo sapiens, UniProt Q9UNQ0). Kind of data set: Inhibition of human ABCG2 expressed in MDCK2-LE cells in presence of […]. Type of data set: cell-based, MDCKII-LE.
In data set [10] the target is T1, Cytochrome P450 1A2 (Homo sapiens, UniProt P05177). Kind of data set: inhibition of CYP1A2 in human liver microsomes. In kind it is ADME. Background: Microsomes from liver hold many membrane-bound enzymes, among them those of drug oxidation.
T1 sequence (P05177 whole entry): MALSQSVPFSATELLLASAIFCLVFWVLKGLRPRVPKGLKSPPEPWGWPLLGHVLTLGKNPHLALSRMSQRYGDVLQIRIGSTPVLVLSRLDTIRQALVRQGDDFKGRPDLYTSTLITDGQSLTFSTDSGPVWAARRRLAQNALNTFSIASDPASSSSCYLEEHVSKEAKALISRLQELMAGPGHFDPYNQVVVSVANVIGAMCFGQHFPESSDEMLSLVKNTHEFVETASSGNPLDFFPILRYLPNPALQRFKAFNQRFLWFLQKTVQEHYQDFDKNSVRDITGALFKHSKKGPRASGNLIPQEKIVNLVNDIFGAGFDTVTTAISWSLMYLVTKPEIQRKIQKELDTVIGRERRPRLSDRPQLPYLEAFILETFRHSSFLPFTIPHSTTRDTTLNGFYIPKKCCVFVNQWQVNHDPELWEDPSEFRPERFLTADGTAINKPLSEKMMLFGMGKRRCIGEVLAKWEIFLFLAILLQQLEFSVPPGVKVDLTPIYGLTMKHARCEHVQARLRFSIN
The nature of data set [11]: Fraction unbound in monkey plasma by equilibrium dialysis method. In kind it is ADME, cell-free, Macaca mulatta. Conditions: rhesus monkey. An outline of the steps:
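Fraction unbound in plasma and liver tissue was determined by equilibrium dialysis.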
Background: Equilibrium dialysis compares concentrations on both sides of a semipermeable membrane.

Data set [12] can be described thus: Drug uptake in human hepatocytes assessed as ratio of active uptake intrinsic clearance to passive diffusion clearance at 1 uM up to 15 mins by LC-MS/MS analysis. Type of data set: ADME, cell-based, Hepatocyte. The note with it: 0.25 h.
Another data set concerns CHO. Kind of data set: Genotoxicity in CHO cells by micronucleus test. In kind it is toxicity, cell-based, Cricetulus griseus. Conditions: chinese hamster. Put shortly:
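In vitro micronucleus assay in Chinese hamster ovary or TK6 cells, run with and without metabolic activation by aroclor-induced rat liver S9 fraction plus NADPH.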

For data set [13], the target named is Solute carrier family 22 member 6 (Homo sapiens, UniProt Q4U2R8). Kind of data set: Inhibition of human SLC22A6 expressed in HEK293 cells in presence of para-aminohippuric acid/metformin. In kind it is cell-based.
Data set [14] is described as follows: Induction of CYP1A2 mRNA expression in human hepatocytes at 0.5 to 200 uM. The note with it: dose 0.5-200 µM. In kind it is ADME, cell-based, Hepatocyte. An outline of the steps: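 Individual human hepatocyte lots treated at 0.5–200 µM. Read-out is messenger RNA levels of CYP1A2 and CYP3A4.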
A further data set has as its system Rattus norvegicus. Kind of data set: Effect on triglyceride accumulation in Sprague-Dawley rat high fat dietary model at 3 mg/kg, po assessed as reduction in triglyceride level after 42 days by XPT clinical analyzer. More on the design: scale not given: the % may be the effect or the level left. In kind it is functional. The note with it: time 42 day. An outline of the steps: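 High-fat-diet-fed Sprague-Dawley rats dosed orally for 42 days, with chow-fed and vehicle controls, n = 10 per group. Read-out is hepatic triglyceride, reported as mean ± SEM.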

Data set [15] addresses UDP-glucuronosyltransferase 2B15 (Homo sapiens, UniProt P54855). Kind of data set: Inhibition of UGT2B15 in human liver microsomes in presence of UDPGA by LC-MS/MS analysis. Type of data set: ADME.
In data set [16] the target is UDP-glucuronosyltransferase 1A9 (Homo sapiens, UniProt O60656). Kind of data set: Inhibition of UGT1A9 in human liver microsomes incubated for 30 mins in presence of UDPGA by LC-MS/MS analysis. In kind it is ADME.
Data set [17] addresses Acetyl-CoA carboxylase 1 (Rattus norvegicus, UniProt P11497). Kind of data set: Inhibition of rat ACC1 using acetyl-CoA as substrate incubated for 20 mins in presence of [14C]O3 by liquid scintillation counting method. An outline of the steps: (§1)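 Radioenzymatic assay with purified ACC isozymes, measuring [14C]-bicarbonate incorporation into [14C]-malonyl-CoA. Mode of inhibition taken from substrate concentration-dependence experiments varying ATP or carbonate. IC50 dose-response run at saturating ATP.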

The target of data set [18] is Voltage-gated inwardly rectifying potassium channel KCNH2 (Homo sapiens, UniProt Q12809). Kind of data set: Inhibition of human ERG at 100 uM.
Chain of Voltage-gated inwardly rectifying potassium channel KCNH2 (Q12809 whole entry): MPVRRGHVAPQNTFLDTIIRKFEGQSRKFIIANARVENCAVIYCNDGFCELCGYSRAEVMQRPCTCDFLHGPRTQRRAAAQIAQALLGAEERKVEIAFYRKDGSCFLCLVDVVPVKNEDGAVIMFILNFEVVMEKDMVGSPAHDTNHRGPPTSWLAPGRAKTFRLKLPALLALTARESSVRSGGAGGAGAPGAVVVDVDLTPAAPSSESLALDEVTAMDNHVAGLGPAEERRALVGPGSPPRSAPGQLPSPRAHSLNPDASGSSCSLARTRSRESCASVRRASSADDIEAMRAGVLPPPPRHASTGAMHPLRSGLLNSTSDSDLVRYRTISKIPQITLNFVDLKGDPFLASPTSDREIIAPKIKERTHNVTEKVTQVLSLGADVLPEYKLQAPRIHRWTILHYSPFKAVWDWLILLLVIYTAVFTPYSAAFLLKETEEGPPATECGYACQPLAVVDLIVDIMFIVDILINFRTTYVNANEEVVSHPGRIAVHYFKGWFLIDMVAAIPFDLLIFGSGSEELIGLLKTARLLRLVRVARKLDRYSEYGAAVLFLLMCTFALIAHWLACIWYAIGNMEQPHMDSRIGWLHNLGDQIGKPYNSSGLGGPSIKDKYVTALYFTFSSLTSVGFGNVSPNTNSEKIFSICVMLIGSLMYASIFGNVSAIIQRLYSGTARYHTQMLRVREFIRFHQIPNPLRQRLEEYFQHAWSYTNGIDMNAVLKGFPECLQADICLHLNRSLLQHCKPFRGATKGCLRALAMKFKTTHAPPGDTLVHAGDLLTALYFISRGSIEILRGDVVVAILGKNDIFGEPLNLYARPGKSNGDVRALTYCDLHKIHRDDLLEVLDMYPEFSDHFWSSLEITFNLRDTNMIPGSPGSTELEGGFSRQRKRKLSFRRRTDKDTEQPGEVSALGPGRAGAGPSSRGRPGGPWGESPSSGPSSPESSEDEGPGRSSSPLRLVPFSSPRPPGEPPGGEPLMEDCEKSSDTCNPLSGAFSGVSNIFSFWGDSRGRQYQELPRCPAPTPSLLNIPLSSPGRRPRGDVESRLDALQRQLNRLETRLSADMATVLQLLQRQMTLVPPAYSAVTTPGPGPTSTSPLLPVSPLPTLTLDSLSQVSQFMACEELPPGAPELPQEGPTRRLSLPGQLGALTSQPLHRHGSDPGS
Another data set concerns the target Cytochrome P450 3A4 (Homo sapiens, UniProt P08684). Kind of data set: Activation of CYP3A4 in human hepatocytes at 0.5 to 200 uM. The note with it: dose 0.5-200 µM. In kind it is ADME, cell-based, Hepatocyte. Put shortly: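 Individual human hepatocyte lots treated at 0.5–200 µM. Read-out is CYP3A4 enzyme activity.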
Data set [19] addresses UDP-glucuronosyltransferase 1A4 (Homo sapiens, UniProt P22310). Kind of data set: Inhibition of UGT1A4 in human liver microsomes incubated for 30 mins in presence of UDPGA by LC-MS/MS analysis. Type of data set: ADME.
Data set [20] in a line: Toxicity in cynomolgus monkey assessed as reduction in platelet count at >= 30 mg/kg, po after 14 days. Type of data set: organism-based, Macaca fascicularis. The note with it: in vivo.
Data set [21] is described as follows: Genotoxicity in Salmonella typhimurium TA1535 by Ames test. In kind it is toxicity. The note with it: salmonella enterica subsp. enterica serovar typhimurium. Put shortly: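 Ames test in Salmonella strains TA98, TA100, TA1535 and TA1537, run with and without aroclor-induced rat liver S9 plus NADPH.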
For orientation: The Ames test detects mutagens through reverse mutation in bacteria.

A short description of data set [22]: Toxicity in cynomolgus monkey assessed as reduction in platelet count at 3 to 10 mg/kg, po after 14 days. Type of data set: organism-based, Macaca fascicularis. The note with it: in vivo, 336 h, dose 3-10 mg/kg, time 14 day.
The target in data set [23] is Acetyl-CoA carboxylase 1 (Homo sapiens, UniProt Q13085). Kind of data set: Uncompetitive inhibition of human ACC1 incubated for 15 mins in presence of ATP by Line weaver-Burk plot analysis. An outline of the steps:
as §1

Data set [24] is described as follows: Thermodynamic solubility of the compound at pH 1.2 after 24 hrs. Type of data set: physicochemical. Conditions: buffer, read-out: Therm_solubility.
Data set [25] deals with T1, Cytochrome P450 1A2. Kind of data set: Activation of CYP1A2 in human hepatocytes at 0.5 to 200 uM. Conditions: dose 0.5-200 µM. Type of data set: ADME, cell-based, Hepatocyte.

≈ marks a conversion by molar mass, not a printed value.

Usually Cmax stands for the peak of the concentration-time curve. One may read the half-life as the time in which the quantity being followed falls by half. A word on the AUC(0-t): it is exposure summed from dosing to a finite time, without extrapolation to infinity. As a reminder, the IC50 is the concentration needed to halve the response being measured. A word on the fraction unbound: it is free concentration divided by total concentration. The inhibition in vivo is how much of the control response was suppressed.

Chain of UDP-glucuronosyltransferase 1A4 (P22310 whole entry): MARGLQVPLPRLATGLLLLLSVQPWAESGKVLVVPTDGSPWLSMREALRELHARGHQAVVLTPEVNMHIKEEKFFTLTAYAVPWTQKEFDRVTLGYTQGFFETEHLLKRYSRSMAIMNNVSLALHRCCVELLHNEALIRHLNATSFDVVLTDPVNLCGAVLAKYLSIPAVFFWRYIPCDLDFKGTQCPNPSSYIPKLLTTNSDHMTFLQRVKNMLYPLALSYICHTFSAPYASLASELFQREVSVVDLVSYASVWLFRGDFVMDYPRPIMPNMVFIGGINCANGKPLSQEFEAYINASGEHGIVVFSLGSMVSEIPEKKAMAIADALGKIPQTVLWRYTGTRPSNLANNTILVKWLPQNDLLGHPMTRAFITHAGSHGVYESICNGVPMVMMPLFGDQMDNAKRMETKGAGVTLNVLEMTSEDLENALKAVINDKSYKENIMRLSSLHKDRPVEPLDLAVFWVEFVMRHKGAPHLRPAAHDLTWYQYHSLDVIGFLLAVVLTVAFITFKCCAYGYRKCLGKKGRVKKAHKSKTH
Chain of UDP-glucuronosyltransferase 2B15 (P54855 whole entry): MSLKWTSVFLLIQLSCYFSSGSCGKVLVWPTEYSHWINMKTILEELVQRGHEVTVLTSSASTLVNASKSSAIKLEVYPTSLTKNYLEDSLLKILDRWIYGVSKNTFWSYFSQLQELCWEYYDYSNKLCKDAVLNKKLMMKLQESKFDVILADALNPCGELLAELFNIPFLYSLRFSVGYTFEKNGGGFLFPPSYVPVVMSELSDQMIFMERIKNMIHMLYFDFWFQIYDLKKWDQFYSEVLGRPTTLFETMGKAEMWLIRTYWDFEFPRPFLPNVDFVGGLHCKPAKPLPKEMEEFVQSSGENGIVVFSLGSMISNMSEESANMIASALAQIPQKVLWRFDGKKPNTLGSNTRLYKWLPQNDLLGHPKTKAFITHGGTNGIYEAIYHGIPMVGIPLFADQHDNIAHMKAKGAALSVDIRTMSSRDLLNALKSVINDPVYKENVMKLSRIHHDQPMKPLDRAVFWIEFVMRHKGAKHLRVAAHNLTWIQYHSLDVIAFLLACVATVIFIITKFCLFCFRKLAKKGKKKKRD
Chain of Broad substrate specificity ATP-binding cassette transporter ABCG2 (Q9UNQ0 whole entry): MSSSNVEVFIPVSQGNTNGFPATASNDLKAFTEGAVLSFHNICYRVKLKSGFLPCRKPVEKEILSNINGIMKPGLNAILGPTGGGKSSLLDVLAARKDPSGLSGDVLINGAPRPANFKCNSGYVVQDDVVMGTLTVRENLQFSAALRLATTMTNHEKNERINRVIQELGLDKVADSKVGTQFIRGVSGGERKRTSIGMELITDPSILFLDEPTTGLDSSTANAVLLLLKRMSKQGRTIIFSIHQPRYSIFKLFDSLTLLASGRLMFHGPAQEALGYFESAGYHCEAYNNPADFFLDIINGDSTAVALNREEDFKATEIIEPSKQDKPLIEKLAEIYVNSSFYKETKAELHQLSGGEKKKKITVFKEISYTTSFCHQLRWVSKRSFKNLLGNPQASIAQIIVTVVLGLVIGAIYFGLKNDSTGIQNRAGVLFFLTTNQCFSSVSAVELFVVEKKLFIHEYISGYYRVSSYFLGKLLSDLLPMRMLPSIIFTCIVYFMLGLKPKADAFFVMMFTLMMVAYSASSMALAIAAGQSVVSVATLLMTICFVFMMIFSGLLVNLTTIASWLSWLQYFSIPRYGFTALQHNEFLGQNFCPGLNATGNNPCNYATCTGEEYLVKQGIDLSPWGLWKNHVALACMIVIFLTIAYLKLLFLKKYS

`COc1cc(C(=O)N2CCC3(CC2)CC(=O)c2nn(C(C)(C)C)cc2O3)cc(-c2ccc(C(=O)O)cc2)n1` showed a Cmax in data set [1] of 53.9 ng/mL. Further, the half-life in data set [2] was 5.7 h.
Take `COc1cc(C(=O)N2CCC3(CC2)CC(=O)c2c(cnn2C(C)C)C3)cc(-c2ccc(C(=O)O)cc2)n1` [CLESACOSTAT]: the area under the curve AUC(0-t) in [3] worked out at 14000 ng·h/mL. Further, the IC50 against Cytochrome P450 2B6 was > 50 µM; against Cytochrome P450 2C9, > 50 µM; in data set [6], > 30 µM; in data set [7] it was 39 µM; in data set [9] it was 68 µM; on Cytochrome P450 1A2 [10] it was > 50 µM. Besides, the IC50 in data set [13] was > 30 µM; in data set [15] it was > 20 µM; in data set [16] it was > 20 µM; on Acetyl-CoA carboxylase 1 [17] it was 0.00753 µM; in [19], > 20 µM; at Acetyl-CoA carboxylase 1 [23] it was 0.0124 µM. In addition, the free fraction (fraction unbound) in data set [4] was 0.006; in data set [11], 0.00956. Also, the solubility thermodynamic at 24 h worked out at 36 µM (≈ 18.1 µg/mL) in [5] and 8 µM (≈ 4.02 µg/mL) in [24]. Besides, the uptake ratio at 1 µM on NTCP is 3.2. Also, the inhibition in vivo at 10 mg/kg in [8] was 100%. In addition, the Ratio in data set [12] is 8.7. In addition, the Activity entry with CHO is on record as “Non-Toxic”; in data set [14], “Not Active”; with Rattus norvegicus, 30%; on Cytochrome P450 3A4, “Not Active”; in data set [20], “Toxic”; in data set [21], “Non-Toxic”. Besides, the figures for the Activity entry (in data set [22]; at Cytochrome P450 1A2 [25]) were “Non-Toxic” and “Not Active”, respectively. Also, the “inhibition (INH)” value in data set [18] is “Not Active”.

The values above are taken from ChEMBL document CHEMBL4665761, “Optimizing the Benefit/Risk of Acetyl-CoA Carboxylase Inhibitors through Liver Targeting” (J Med Chem, 2020).
